Results as given in ChEMBL document CHEMBL3868627, “Radical scavenging and antibacterial activity of caffemides against gram positive, gram negative and clinical drug resistance bacteria” (Bioorg Med Chem Lett, 2016).

Assay: Antioxidant activity assessed as DPPH free radical scavenging activity measured after 30 mins by spectrophotometry
Assay type: functional
Procedure, shortened: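 DPPH radical scavenging in ethanolic solution with a final DPPH concentration of 100 µM. Absorbance read at 517 nm. Percent inhibition = (A control − A test)/A control, where the control is DPPH without sample. The inhibition-versus-concentration plot gives EC50, the concentration giving a 50% drop in absorbance. Mean ± S.D. of three independent trials.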

Compound	EC50 [µM]
O=C(/C=C/c1ccc(O)c(O)c1)Nc1ccccc1	52.6
Nc1ccc(NC(=O)/C=C/c2ccc(O)c(O)c2)cc1	36
O=C(/C=C/c1ccc(O)c(O)c1)Nc1cc(Cl)c(O)c(Cl)c1	5.51
O=C(/C=C/c1ccc(O)c(O)c1)NCCc1c[nH]c2ccccc12	58.8
CC(=O)c1cccc(NC(=O)/C=C/c2ccc(O)c(O)c2)c1	10.6
CC(C)(C)c1ccc(O)c(NC(=O)/C=C/c2ccc(O)c(O)c2)c1	11.9

Other lines, results leading:

EC50 [µM]	Compound
7.21	O=C(/C=C/c1ccc(O)c(O)c1)Nc1ccc([N+](=O)[O-])cc1
47.3	O=C(/C=C/c1ccc(O)c(O)c1)Nc1ccc2ccccc2c1
30.9	O=C(O)/C=C/c1ccc(O)c(O)c1 [CAFFEIC ACID]
13.2	Cc1cc([N+](=O)[O-])ccc1NC(=O)/C=C/c1ccc(O)c(O)c1
27	O=C(/C=C/c1ccc(O)c(O)c1)Nc1ccccc1Sc1ccccc1
50.9	VITAMIN E
24.1	O=C(/C=C/c1ccc(O)c(O)c1)Nc1ccc(F)cc1
